High-throughput results from PubChem BioAssay.
E-sel inducer: E-selectin induction on HUVECs. HUVEC E-selectin immunofluorescence imaging; normalized: neutral wells 0, TNF-alpha wells 100. P16581. activation, % at 7.58 µM. hit rate 0.37% among 260,000;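 active = mean E-selectin-positive cell signal at least 10% of the positive control, reached in at least 60% of replicates, without over 20% cell loss; inconclusive = no rule given, readout overlaps actives, possibly toxicity-flagged; inactive = the rest, including those meeting only one limit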
Target sequence (P16581 whole entry, looked up): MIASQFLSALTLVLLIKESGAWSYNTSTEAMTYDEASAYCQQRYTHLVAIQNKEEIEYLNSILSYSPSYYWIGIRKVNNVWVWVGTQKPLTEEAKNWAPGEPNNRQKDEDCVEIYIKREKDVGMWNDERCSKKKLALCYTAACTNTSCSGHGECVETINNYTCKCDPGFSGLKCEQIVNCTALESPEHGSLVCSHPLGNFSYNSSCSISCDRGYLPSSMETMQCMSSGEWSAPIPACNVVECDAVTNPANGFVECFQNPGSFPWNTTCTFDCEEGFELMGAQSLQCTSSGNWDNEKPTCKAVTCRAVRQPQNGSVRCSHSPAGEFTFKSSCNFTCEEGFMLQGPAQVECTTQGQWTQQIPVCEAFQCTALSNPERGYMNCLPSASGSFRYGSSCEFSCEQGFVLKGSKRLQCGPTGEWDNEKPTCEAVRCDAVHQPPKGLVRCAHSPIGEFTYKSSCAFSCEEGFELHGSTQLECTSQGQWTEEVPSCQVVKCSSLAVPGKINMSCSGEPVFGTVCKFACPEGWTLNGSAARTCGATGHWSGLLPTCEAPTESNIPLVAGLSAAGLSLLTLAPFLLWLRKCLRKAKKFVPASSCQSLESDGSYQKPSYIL
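Assay system: HUVEC primary endothelial cells. Input: 3,000 HUVEC seeded per well. Doses: one compound dose added by pin transfer. Read-out basis: % PE-positive cells. Benchmarks: TNF-alpha high, DMSO low. Detection: immunofluorescence imaging. Buffer or medium: EGM-2, gelatin.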
DENV2 CPE: protects cells from dengue virus 2 cytopathic effect; DENV2-infected cells, cytopathic effect rescue, plate reader; CPE inhibition, % at 9.99 µM; hit rate 1.7% among 350,000; AID 651640; in the data active = CPE inhibition above about 20%, passing the limit was not always enough; inconclusive = no clear call, values can overlap the other calls; tested in BHK-21 cells
SIRT5 block: inhibitors of human sirtuin-5 desuccinylase | Purified SirT5, succinyl-peptide AMC, trypsin-coupled fluorescence | inhibition, % at 15 µM | hit rate 1.1% among 330,000; in the data active = inhibition above about 15%; inconclusive = no clear call, values can overlap the other calls
A number is an active result; n = inactive; u = inconclusive; x = no result given. Rows were chosen to be rich in hits. Some 2.9% of all compounds tested hit in one or more screens of this group.

SMILES	E-sel inducer	DENV2 CPE	SIRT5 block
CCC(=O)N1CCC2(CC1)CN(C(=O)CN1CCOCC1)[C@@H](CO)c1[nH]c3cc(OC)ccc3c12	n	n	n
Cc1ccccc1-c1ccc([C@@H]2[C@@H](CO)N3CCCCN(C(=O)Nc4ccc(F)cc4)C[C@@H]23)cc1	n	n	15.2
O=C(O)c1ccccc1-c1nc(-c2ccccc2)c(-c2ccccc2)[nH]1	x	n	n
O=C(CCC1CCCN(Cc2ccc3c(c2)OCCO3)C1)NCc1ccc(F)c(F)c1 (configuration not stated)	n	n	n
CSc1nc(N)nc2c1ncn2CC(=O)NCC(c1ccccc1)c1ccccc1	n	n	n
CC(CN1CCCCC1)OC(=O)c1ccco1 (configuration not stated)	38.9	n	n
CCOC(=O)c1cc(C(C)C)sc1NC(=O)COC(=O)CCS(=O)(=O)c1ccccc1	x	x	34
COc1ccc(S(=O)(=O)N(C)C[C@@H]2OCCCC[C@@H](C)Oc3ccc(N(C)C)cc3C(=O)N([C@H](C)CO)C[C@H]2C)cc1	n	n	n
O=C(NC[C@H]1[C@@H](c2ccccc2)[C@H](CO)N1CC1CCCC1)c1cccnc1	n	n	x
Cc1ccc(C2CCN(C(=S)NC(C)(C)C)C2)cc1 (configuration not stated)	n	n	n
COc1ccc(NC(=O)c2ccc3c(c2)C(=O)N(Cc2cccnc2)C3=O)cc1	x	x	n
O=[N+]([O-])c1ccc2c(c1)nc1n2CCCCC1	x	n	17
C[C@@H]1CN([C@H](C)CO)C(=O)c2cc(-c3cccc(F)c3)cnc2O[C@H]1CN(C)C(=O)Nc1cc(F)ccc1F	n	n	n
C[C@H](CO)N1C[C@H](C)[C@@H](CN(C)C(=O)c2ccc3c(c2)OCO3)Oc2cc(-c3ccncc3)ccc2S1(=O)=O	n	n	n
O=C(Nc1ccccc1F)N[C@H]1CC[C@H](CCNC(=O)C2CCCCC2)O[C@@H]1CO	n	n	n
COc1ccc(C(=O)NC(=S)N(C)C2CCCCC2)cc1Br	n	59	n
CN1C(=CC=C2C=C(I)C(=O)C(I)=C2)C(C)(C)c2ccccc21	163	n	n
C[C@@H]1CN([C@@H](C)CO)C(=O)c2cccc(NC(=O)c3nc4ccccc4s3)c2O[C@H]1CN(C)C(=O)Nc1ccc(F)cc1	n	n	n
CCc1nc2nc(C)c(NS(=O)(=O)c3ccc(Br)s3)c(=O)n2[nH]1	x	44	n
COc1ccc(S(=O)(=O)N(C)C[C@H]2Oc3ccc(NC(=O)NC4CCCCC4)cc3C(=O)N([C@@H](C)CO)C[C@H]2C)cc1	n	n	n
Cc1ccccc1-c1ccc([C@@H]2[C@H](CO)N3CCCCN(C(=O)Nc4ccccc4)C[C@@H]23)cc1	n	n	n
COc1ccccc1S(=O)(=O)N1C[C@@H]2N[C@H](C1)C2c1ccc(-c2ccccc2C)cc1 (some centres not stated)	n	n	x
O=C(CC1CC1)N1[C@@H](CO)[C@@H]2c3ccccc3N(S(=O)(=O)c3ccc(F)cc3)C[C@@H]21	n	n	25
CO[C@H]1CN(C)C(=O)c2cc(NC(=O)c3ccc(Oc4ccccc4)cc3)ccc2OC[C@H](C)NC[C@H]1C	n	n	n
CC(Oc1ccccc1)C(=O)Nc1ccc(S(=O)(=O)N2CCCC2)cc1 (configuration not stated)	n	n	n
SMILES	E-sel inducer	DENV2 CPE	SIRT5 block
C[C@H]1CN([C@@H](C)CO)S(=O)(=O)c2ccc(C#CC3CCCC3)cc2O[C@H]1CN(C)Cc1cccnc1	n	n	n
C[C@@H]1CN([C@@H](C)CO)C(=O)c2cc(NC(=O)Nc3ccc(C(F)(F)F)cc3)ccc2O[C@@H]1CN(C)C	n	22.5	n
CCOc1ccccc1OCC(=O)NC1CCSc2ccccc21 (configuration not stated)	n	u	x
CCCN(CCC)S(=O)(=O)c1ccc(C(=O)O)cc1	n	n	n
C[C@@H](O)C#Cc1ccc2c(c1)O[C@H](CN(C)Cc1ccc(-c3ccccc3)cc1)[C@@H](C)CN([C@@H](C)CO)S2(=O)=O	n	n	27
CN1C(=O)C(O)(c2sc(N)nc2-c2ccccc2)c2ccccc21 (configuration not stated)	x	x	21
C[C@@H]1CN([C@H](C)CO)S(=O)(=O)c2ccc(C#Cc3ccccc3)cc2O[C@H]1CN(C)S(C)(=O)=O	n	n	n
S=C(NCc1ccco1)Nc1cc(Cl)c(Cl)cc1Cl	n	n	n
CCCN(C)C1CN(Cc2cn(Cc3ccc(C)cc3)nn2)S(=O)(=O)C1 (configuration not stated)	n	25.2	n
O=C1CNC(=O)/C1=C\c1ccc(O)cc1	n	n	n
NC(=O)c1ncc(C(F)(F)F)cc1Cl	x	n	n
C[C@@H]1CN([C@H](C)CO)C(=O)c2cc(NC(=O)c3ccncc3)ccc2O[C@@H](C)CCCCO[C@H]1CN(C)Cc1ccc(Cl)c(Cl)c1	n	85.4	n
Cc1cc(C(=O)COC(=O)c2cccnc2Cl)c(C)n1CC1CCCO1 (configuration not stated)	x	n	n
C[C@H](CO)N1C[C@H](C)[C@H](CN(C)S(=O)(=O)c2ccccc2)Oc2cc(-c3cccc(F)c3)ccc2S1(=O)=O	n	n	n
COc1cccc(S(=O)(=O)N[C@H]2CC[C@@H](CC(=O)NCc3ccc(Cl)cc3)O[C@@H]2CO)c1	n	u	n
CC(=Cc1ccccc1)C=C1SC(=S)N(CCCC(=O)Nc2ccc(C(=O)O)cc2)C1=O	n	n	27.3
COc1ccc(CCN2CC(C(=O)NCCc3cn[nH]c3)CCC2=O)cc1 (configuration not stated)	n	88	n
Cc1noc(C)c1CC(=O)N1CCCC(C(=O)c2ccc(C(C)(C)C)cc2)C1 (configuration not stated)	x	n	n
CCCC(=O)NNC(=O)CC(=O)Nc1ccccc1C(=O)O	n	n	n
Cc1ccc(NC2CCCN(C(=O)c3ccoc3)C2)cc1C (configuration not stated)	x	n	n
CCOc1ccc(N(Cc2ccc(OC)cc2)C(=O)c2ccco2)cc1	x	n	n
CC(=O)c1ccc(OCc2cc(C(=O)NCCN3CCCC(O)C3)no2)cc1 (configuration not stated)	n	n	n
